Our source for the Ki, Ratio Ki and IC50 values is ChEMBL document CHEMBL5634103 (Eur J Med Chem, 2023).

Test [1] has as its target T1, D(2) dopamine receptor (Homo sapiens, UniProt P14416). Put plainly: Displacement of [125I]IABN from human D2L receptor expressed in HEK cells measured after 60 mins by gamma counting method. It counts as cell-based. For orientation: Displacement assays read how much labelled ligand stays bound in the presence of the test substance.
For test [2], the species on record is Homo sapiens. Put plainly: Selectivity ratio of Ki for displacement of [125I]IABN from human D2L receptor expressed in HEK cells to Ki for displacement of [125I]IABN from human D3R expressed in HEK cells. It counts as cell-based. The method in brief:
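20 µM (+)-butaclamol defines nonspecific binding. Inhibitor over 5 log units, two points per decade, triplicates. Gamma counting. Single-site IC50 converted to Ki (Cheng–Prusoff), ≥3 experiments. Ratio is D2 Ki/D3 Ki.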

In test [3] the target is T2, D(3) dopamine receptor (Homo sapiens, UniProt P35462). The experiment in a line: Displacement of [125I]IABN from human D3 receptor expressed in HEK cells measured after 60 mins by gamma counting method. It counts as cell-based.
Test [4] deals with T2, D(3) dopamine receptor. The experiment in a line: Binding affinity to human D3 receptor expressed in CHO-K1 cells assessed as inhibition of dopamine-induced beta-arrestin recruitment preincubated for 30 mins followed by dopamine addition and measured after 90 mins by pathhunter assay.
Test [5] deals with T1, D(2) dopamine receptor. The experiment in a line: Binding affinity to D2 receptor (unknown origin).

What is called Ki is the dissociation constant of the complex between target and ligand, obtained from inhibition or displacement. A low value points to tighter binding. What is called IC50 is the concentration that gives 50% inhibition.

T2 sequence (P35462 whole entry): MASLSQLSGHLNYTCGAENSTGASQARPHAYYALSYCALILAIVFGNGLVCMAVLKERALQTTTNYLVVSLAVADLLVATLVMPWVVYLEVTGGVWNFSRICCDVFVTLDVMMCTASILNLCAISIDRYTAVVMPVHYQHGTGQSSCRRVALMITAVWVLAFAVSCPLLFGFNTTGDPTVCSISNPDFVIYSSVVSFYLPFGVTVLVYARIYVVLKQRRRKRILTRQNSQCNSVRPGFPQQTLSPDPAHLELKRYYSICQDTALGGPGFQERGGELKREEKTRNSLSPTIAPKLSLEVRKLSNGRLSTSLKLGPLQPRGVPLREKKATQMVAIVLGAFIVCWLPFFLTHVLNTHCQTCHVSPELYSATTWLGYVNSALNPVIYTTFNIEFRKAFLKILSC
T1 sequence (P14416 whole entry): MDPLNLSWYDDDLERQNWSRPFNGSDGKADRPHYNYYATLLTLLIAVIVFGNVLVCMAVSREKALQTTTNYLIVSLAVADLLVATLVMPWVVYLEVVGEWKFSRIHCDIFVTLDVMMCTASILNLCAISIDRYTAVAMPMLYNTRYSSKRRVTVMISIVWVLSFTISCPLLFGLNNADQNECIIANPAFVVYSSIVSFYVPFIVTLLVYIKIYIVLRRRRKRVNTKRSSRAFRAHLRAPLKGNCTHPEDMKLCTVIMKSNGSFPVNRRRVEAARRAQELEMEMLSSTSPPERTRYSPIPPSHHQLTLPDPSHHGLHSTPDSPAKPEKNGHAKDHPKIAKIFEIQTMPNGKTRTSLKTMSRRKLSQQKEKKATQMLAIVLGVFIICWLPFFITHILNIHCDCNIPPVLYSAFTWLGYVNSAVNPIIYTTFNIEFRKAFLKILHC

In the case of `C=CCN1C[C@H](OCc2cccnc2)C[C@H]1CNC(=O)c1cc(CCCF)cc(OC)c1OC`, the Ki in test [1] turned out to be 2.5 nM; in test [3] it was 1.7 nM. Further, in test [2], the Ratio Ki is 1.5.

Consider `C=CCN1C[C@H](OC(=O)Nc2ccc(-c3ccsc3)cc2)C[C@@H]1CNC(=O)c1cc(CCCF)cc(OC)c1OC`, for which the inhibition constant (Ki) in test [1] was > 41000 nM; in test [3] it was 6790 nM. The Ratio Ki in test [2] was > 6.

With `C=CCN1CC[C@H](OCCCN)[C@H]1CNC(=O)c1cc(CCCF)cc(OC)c1OC`, the values for the Ki in test [1] and in test [3] were 21.4 nM and 6.2 nM, respectively. Further, in test [2], the Ratio Ki was 3.5.

`C=CCN1C[C@H](OCCO)C[C@H]1CNC(=O)c1cc(CCCF)cc(OC)c1OC`: the results for the Ki in test [1] and in test [3] were 8.4 nM and 2.4 nM, respectively. Further, in test [2], the Ratio Ki was determined as 3.5.

`CCN1C[C@H](OCCCN)C[C@H]1CNC(=O)c1cc(CCCF)cc(OC)c1OC`: the half-maximal inhibitory concentration (IC50) in test [4] turned out to be 3.3 nM. Further, the inhibition constant (Ki) in test [1] was 2.9 nM; in test [3], 1.4 nM. For the same molecule, the Ratio Ki in test [2] was 2.1.

Turning to `C=CCN1C[C@@H](OC(=O)Nc2ccc(-c3ccsc3)cc2)C[C@@H]1CNC(=O)c1cc(CCCF)cc(OC)c1OC`, in test [1], the inhibitory constant (Ki) came to 189 nM. In addition, in test [2], the Ratio Ki is 6.7.

Take `C=CCN1C[C@H](OCCCNC(=O)c2ccc(-c3ccsc3)cc2)C[C@H]1CNC(=O)c1cc(CCCF)cc(OC)c1OC`: the IC50 in test [4] stood at 8.1 nM. Besides, the Ki amounted to 13.4 nM in test [1] and 4.2 nM in test [3]. Further, in test [2], the Ratio Ki amounted to 3.2.

For the molecule `C=CCN1C[C@H](OCc2ccc(C(F)(F)F)cc2)C[C@H]1CNC(=O)c1cc(CCCF)cc(OC)c1OC`, the results for the Ki in test [1] and in test [3] were 32.1 nM and 23.7 nM, respectively. Also, in test [2], the Ratio Ki stood at 1.4.

As to `C=CCN1C[C@H](OCCCN)C[C@@H]1CNC(=O)c1cc(CCCF)cc(OC)c1OC`, the values for the inhibition constant Ki in test [1] and in test [3] were 2350 nM and 1950 nM, respectively. Further, the Ratio Ki in test [2] amounted to 1.2.

Turning to `C=CCN1C[C@H](OC(=O)Nc2ccc(-c3ccsc3)cc2)C[C@H]1CNC(=O)c1cc(CCCF)cc(OC)c1OC`, the IC50 in test [4] worked out at 169 nM. Further, the Ki was found to be 28.8 nM in test [1] and 7.7 nM in test [3]. Besides, the Ratio Ki in test [2] is 3.7.

Turning to `C=CCN1C[C@H](OC(=O)Nc2ccccc2C)C[C@H]1CNC(=O)c1cc(CCCF)cc(OC)c1OC`, the Ki in test [1] was determined as 12.6 nM; in test [3], 8.4 nM. In addition, the Ratio Ki in test [2] is 1.5.

`C=CCN1C[C@H](OCCCN)C[C@H]1CNC(=O)c1cc(CCCF)cc(OC)c1OC`: the half-inhibitory concentration (IC50) in test [4] was found to be 1.3 nM. Also, the Ki in test [1] worked out at 18.6 nM; in test [3] it was 8.4 nM. Moreover, the Ratio Ki in test [2] came out at 2.2.

Take `C=CCN1C[C@H](OCCN)C[C@H]1CNC(=O)c1cc(CCCF)cc(OC)c1OC`: the IC50 in test [4] worked out at 11 nM. Besides, the inhibitory constant (Ki) in test [1] was found to be 107 nM; in test [3], 9.5 nM. Besides, the Ratio Ki in test [2] was 11.3.

In test [5], `C=CCN1CCC[C@H]1CNC(=O)c1cc(CCCF)cc(OC)c1OC` [FALLYPRIDE] displayed an inhibition constant (Ki) of 0.02 nM.

On to `C=CCN1C[C@H](OC(=O)Nc2cccnc2)C[C@H]1CNC(=O)c1cc(CCCF)cc(OC)c1OC`, for which the values for the Ki in test [1] and in test [3] were 8.3 nM and 3.7 nM, respectively. In test [2], the Ratio Ki came to 2.2.

In turn, `C=CCN1C[C@@H](OC(=O)Nc2ccc(-c3ccsc3)cc2)C[C@H]1CNC(=O)c1cc(CCCF)cc(OC)c1OC` showed a Ki in test [1] of 9690 nM. For the same molecule, the Ratio Ki in test [2] was determined as 16.5.

`C=CCN1C[C@H](OC(=O)Nc2cccc(N(C)C)c2)C[C@H]1CNC(=O)c1cc(CCCF)cc(OC)c1OC`: the figures for the Ki in test [1] and in test [3] were 14 nM and 10.6 nM, respectively. Also, in test [2], the Ratio Ki came to 1.3.

On to `C=CCN1C[C@H](OCCCO)C[C@H]1CNC(=O)c1cc(CCCF)cc(OC)c1OC`, for which the results for the Ki in test [1] and in test [3] were 14.2 nM and 7.3 nM, respectively. Also, the Ratio Ki in test [2] came out at 1.9.

For `C=CCN1C[C@H](OCCCCN)C[C@H]1CNC(=O)c1cc(CCCF)cc(OC)c1OC`, the figures for the Ki in test [1] and in test [3] were 2.2 nM and 1.5 nM, respectively. The Ratio Ki in test [2] was found to be 1.4.

For the molecule `C=CCN1C[C@H](OC(=O)Nc2ccccc2)C[C@H]1CNC(=O)c1cc(CCCF)cc(OC)c1OC`, the inhibition constant (Ki) in test [1] came out at 29.2 nM; in test [3], 14.6 nM. The Ratio Ki in test [2] amounted to 2.

In the case of `C=CCN1C[C@H](OCc2ccc(F)cc2)C[C@H]1CNC(=O)c1cc(CCCF)cc(OC)c1OC`, the Ki in test [1] amounted to 9.5 nM; in test [3], 4.7 nM. In addition, the Ratio Ki in test [2] turned out to be 2.

With `C=CCN1C[C@H](OC(=O)Nc2ccccn2)C[C@H]1CNC(=O)c1cc(CCCF)cc(OC)c1OC`, the Ki in test [1] amounted to 10.1 nM; in test [3], 4.1 nM. Further, the Ratio Ki in test [2] stood at 2.4.

As for `CCN1C[C@H](OC(=O)Nc2ccc(-c3ccsc3)cc2)C[C@H]1CNC(=O)c1cc(CCCF)cc(OC)c1OC`, in test [4], the 50% inhibitory concentration (IC50) stood at 62.7 nM. Besides, the results for the Ki in test [1] and in test [3] were 16.2 nM and 4.3 nM, respectively. Besides, in test [2], the Ratio Ki amounted to 3.8.

`C=CCN1C[C@H](OC(=O)Nc2cc(C)ccc2OC)C[C@H]1CNC(=O)c1cc(CCCF)cc(OC)c1OC`: the figures for the Ki in test [1] and in test [3] were 18.7 nM and 12.5 nM, respectively. In addition, the Ratio Ki in test [2] is 1.5.

`C=CCN1C[C@H](OC(=O)NCc2ccccc2)C[C@H]1CNC(=O)c1cc(CCCF)cc(OC)c1OC`: the Ki in test [1] was 10.1 nM; in test [3], 6.2 nM. The Ratio Ki in test [2] is 1.6.

Regarding `C=CCO[C@@H]1C[C@@H](CNC(=O)c2cc(CCCF)cc(OC)c2OC)N(CC=C)C1`, the results for the inhibition constant (Ki) in test [1] and in test [3] were 7.4 nM and 2.6 nM, respectively. Also, the Ratio Ki in test [2] is 2.8.

As for `C=CCN1C[C@H](OC(=O)Nc2ccoc2)C[C@H]1CNC(=O)c1cc(CCCF)cc(OC)c1OC`, the inhibition constant (Ki) amounted to 8.3 nM in test [1] and 15 nM in test [3]. In test [2], the Ratio Ki was 0.6.

For `C=CCN1C[C@H](OCc2ccncc2)C[C@H]1CNC(=O)c1cc(CCCF)cc(OC)c1OC`, the Ki in test [1] was determined as 7 nM; in test [3] it was 4 nM. In addition, the Ratio Ki in test [2] is 1.7.

As to `C=CCN1C[C@H](OC(=O)NCCc2ccccc2)C[C@H]1CNC(=O)c1cc(CCCF)cc(OC)c1OC`, the figures for the Ki in test [1] and in test [3] were 30 nM and 12.8 nM, respectively. For the same molecule, in test [2], the Ratio Ki amounted to 2.3.

Turning to `C=CCN1CC[C@H](OCc2ccccc2)[C@H]1CNC(=O)c1cc(CCCF)cc(OC)c1OC`, the Ki in test [1] came to 7.3 nM; in test [3], 2.9 nM. Also, the Ratio Ki in test [2] was 2.5.

As for `C=CCN1C[C@H](OC(=O)Nc2ccsc2)C[C@H]1CNC(=O)c1cc(CCCF)cc(OC)c1OC`, the results for the Ki in test [1] and in test [3] were 7.7 nM and 6.1 nM, respectively. For the same molecule, in test [2], the Ratio Ki was 1.3.

With `C=CCN1C[C@H](OCc2ccccc2)C[C@H]1CNC(=O)c1cc(CCCF)cc(OC)c1OC`, the inhibitory constant (Ki) in test [3] amounted to 9.5 nM.

Consider `C=CCN1C[C@H](OC(=O)Nc2ccc(-c3ccccn3)cc2)C[C@H]1CNC(=O)c1cc(CCCF)cc(OC)c1OC`, for which, in test [4], the IC50 is 79.2 nM. Further, the inhibitory constant (Ki) turned out to be 22.4 nM in test [1] and 15.8 nM in test [3]. In addition, the Ratio Ki in test [2] was 1.4.
